{"data": "Measured values collected from several papers", "JAK1": "Tyrosine-protein kinase JAK1 (JAK1, Homo sapiens, UniProt P23458)", "JAK1 JH1": "Tyrosine-protein kinase JAK1, JH1 (JAK1, Homo sapiens, UniProt P23458)", "JAK1 JH2": "Tyrosine-protein kinase JAK1, JH2 (JAK1, Homo sapiens, UniProt P23458)", "note": "Each line is one published result; the experiments were not run side by side."}
{"Compound": "O=c1[nH]c2ccccc2n1C1CCN(Cc2ccc(-c3[nH]c4cc5ncnc5cc4nc3-c3ccccc3)cc2)CC1", "target": "JAK1", "test": "cell-free assay", "setting": "0.5 µM", "measurement": "remaining signal", "result": "94.6%"}
{"Compound": "COc1ncccc1-c1cnn2ccc(N3CCN(C(=O)OC(C)C)CC3)nc12", "target": "JAK1", "test": "binding, competition with immobilised ligand", "setting": "1 µM", "measurement": "remaining binding", "result": "100%"}
{"Compound": "Cn1cc(-c2cc(F)cc(N3CCn4c(cc5c4CCCC5)C3=O)c2CO)cc(Nc2ccc(N3CCN(C4COC4)CC3)cn2)c1=O", "target": "JAK1", "test": "enzyme activity, inhibitor", "setting": "0.1 µM", "measurement": "inhibition", "result": "6%"}
{"Compound": "COc1cc(Nc2ncc(F)c(Nc3ccc4c(n3)NC(=O)C(C)(C)O4)n2)cc(OC)c1OC", "target": "JAK1 JH1", "test": "binding, competition with immobilised ligand", "setting": "10 µM", "measurement": "inhibition", "result": "100%"}
{"Compound": "CC(C)(C)c1cc(C=C(C#N)C#N)cc(Br)c1O", "target": "JAK1", "test": "enzyme activity, inhibitor", "setting": "0.5 µM", "measurement": "remaining activity", "result": "107%"}
{"Compound": "Nc1ncc(-c2nc(N3CCOCC3)nc(N3CCOCC3)n2)c(C(F)F)n1", "target": "JAK1 JH1", "test": "binding, competition with immobilised ligand", "setting": "10 µM", "measurement": "remaining binding", "result": "90%"}
{"Compound": "N#CC1(c2ccccn2)CCN(Cc2cc(C(=O)O)c(=O)n3ccccc23)CC1", "target": "JAK1 JH2", "test": "cell-free assay, competition with immobilised ligand", "setting": "1 µM", "measurement": "remaining binding", "result": "84%"}
{"Compound": "C#Cc1n[nH]c2c(-c3cn(C(C)c4ccccn4)c(=O)[nH]c3=O)cc(F)cc12 (centres unmarked)", "target": "JAK1", "test": "enzyme activity, inhibitor", "setting": "1 µM", "measurement": "inhibition", "result": "-2.3%"}
{"Compound": "Cc1nn(C)cc1-c1nc2c(N3CCN(Cc4ccc(Cl)cc4)CC3)c(Cl)cnc2[nH]1", "target": "JAK1 JH1", "test": "binding, competition with immobilised ligand", "setting": "1 µM", "measurement": "remaining binding", "result": "46%"}
{"Compound": "Cn1cncc1[C@](O)(COc1ccc(C#N)cc1-c1ccc(OC(F)(F)F)cc1)c1ccc(C#N)cc1", "target": "JAK1 JH2", "test": "cell-free assay, competition with immobilised ligand", "setting": "1 µM", "measurement": "remaining binding", "result": "70%"}
{"Compound": "Cn1cc(-c2cccc(N3CCc4c(sc5c4CC(C)(C)C5)C3=O)c2CO)cc(Nc2ccncn2)c1=O", "target": "JAK1", "test": "enzyme activity, inhibitor", "setting": "1 µM", "measurement": "inhibition", "result": "-2%"}
